“Also recorded” adds a separate entry of the source.
What was measured:
[1] = intra-articular injection, ref [47]; cited from earlier work
[2] = cited from earlier work
[3] = Net charge estimated by fitting Donnan equilibrium theory to uptake data; assay type: physicochemical, bovine; conditions: average of individual explants, mean ± SD, n = 68
How it was run: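 Bovine cartilage disks (3-mm, L1/L2) equilibrated 48 h at 4°C in PBS with 0.1% BSA, 0.01% NaN₃ and protease inhibitors containing ¹²⁵I-labelled peptide. Disk and bath counted by gamma counter. Uptake ratio: tissue concentration per water weight over bath concentration. sGAG measured by DMMB after proteinase-K digestion. Z is the exponent of a power-law relating peptide uptake to Na⁺ partitioning calculated from each specimen's GAG density.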

[4] = Equilibrium uptake / competitive binding in adult bovine cartilage; conditions: labeled vs unlabeled Pf-pep
Solute properties = assay type: physicochemical; conditions: known charge of the trivalent peptide
[5] = Calculated diffusion times and temperature effect
[6] = vs native BSA, ref [21]–[23]; cited from earlier work
[7] = ref [17], [18]; cited from earlier work

O=C(O)Cc1ccccc1Nc1c(Cl)cccc1Cl [diclofenac]
clearance time from synovial fluid [1]: 1 to 5 h

OC[C@H]1OC(O)[C@H](O)[C@@H](O)[C@@H]1O (stereo partly drawn) [glucose]
variation of diffusivity with tissue depth ([2]; ref [42]): did not vary significantly with tissue depth

O=C(O)c1ccccc1O [salicylate]
clearance time from synovial fluid [1]: 1 to 5 h

CN(C)c1ccc2c(-c3ccccc3C(=O)[O-])c3ccc(N(C)C)cc3[o+]c2c1 [tetramethylrhodamine]
effect of static compression on diffusivity ([2]; TMR, ref [49], [50]): reduced the diffusivities

Arg-Tyr-Lys-Arg-Thr [Pf-pep]
average net charge Z [3]: +3.07 ± 0.74
binding to sites within cartilage [4]: negligible binding; also recorded: little or no binding of Pf-pep to sites within the tissue; also recorded: did not show measurable binding to the negatively charged GAG chains in cartilage
known net charge (Solute properties): +3
characteristic time lag L^2/6D ([5]; L = 1 mm, D ~1×10^−6 cm^2/s): ~ 27 min
factor of increase of diffusion coefficient at 37°C ([5]; Stokes-Einstein relation, from room temperature to 37°C): ~ 1.4
diffusion time constant δ^2/(π^2D) ([5]; δ = 400 μm, D ~1×10^−6 cm^2/s): ~ 2.7 min

cationized bovine serum albumin (BSA): cationized bovine serum albumin
uptake and retention in murine cartilage [6]: increased uptake and prolonged retention via binding within murine cartilage compared to native BSA

insulin-like growth factor-1 [IGF-1]
binding to IGFBPs in cartilage ECM [7]: binds to specific IGF binding proteins (IGFBPs)

From PMC2885539 (Archives of biochemistry and biophysics, 2010)
